Test results from ChEMBL document CHEMBL4732104, “Discovery of bardoxolone derivatives as novel orally active necroptosis inhibitors” (Eur J Med Chem, 2021).
Calls of active or inactive are those of the source. The calls are words filed in the database; no cut-off is given here.

Legend:
[1] = test system: HT-29; assay: Protection against TNFalpha/cycloheximide (TC)-induced apoptosis in human HT-29 cells assessed as increase in cell viability at 0.25 to 5 uM measured after 24 hrs by celltiter-glo luminescent cell viability assay; format: functional, cell-based; conditions: dose 0.25-5 µM
Method in brief: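 HT-29 cells treated with agent across concentrations, then TNF-α and cycloheximide (TC) for 24 h. CellTiter-Glo luminescent viability, mean ± S.D. from three independent experiments.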

[2] = molecular target: T1, Heat shock protein HSP90 (Homo sapiens) (UniProt P07900+P08238); assay: Inhibition of HSP90 in TNFalpha/SM-164/Z-VAD-fmk (TSZ)-induced human HT-29 cells assessed as reduction in EGFR expression at 10 uM by Western blot analysis; format: cell-based; conditions: time 0.5-6 hrs
[3] = molecular target: T1, Heat shock protein HSP90 (Homo sapiens); assay: Inhibition of HSP90 in TNFalpha/SM-164/Z-VAD-fmk (TSZ)-induced human HT-29 cells assessed as reduction in RIPK1 expression at 10 uM preincubated for 30 mins followed by TSZ stimulation and measured after 2 to 6 hrs by Western blot analysis; format: cell-based; conditions: time 2-6.5 hrs
Method in brief: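 HT-29 cells pretreated 30 min with agent (10 μM), then TSZ for the indicated times. Lysed in RIPA with protease and phosphatase inhibitors, BCA quantified. 30 μg protein run on SDS-PAGE and blotted to PVDF. Blocked in 5% BSA, primary antibodies 1:1000 overnight at 4 °C, secondary 1:8000 for 1 h at room temperature.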

[4] = test system: Mus musculus; assay: Protection against TNFalpha-induced C57BL/6J mouse model of systemic inflammatory response syndrome assessed as reduction in hypothermia at 10 to 20 mg/kg, ig administered via gavage 2 hrs prior to TNFalpha stimulation and measured after 10 to 60 mins by electric thermometric method; format: functional, organism-based; conditions: dose 10-20 mg/kg, time 2-3 hrs
Method in brief: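 Female C57BL/6J mice, fasted, n=11 per group. Agent at 10 or 20 mg/kg in 0.5% CMC-Na by gavage 2 h before i.v. mTNF-α (250 µg/kg). z-VAD-fmk i.p. 200 µg at −15 min and 75 µg at +1 h. Body temperature tracked, mean ± S.E.M.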

[5] = test system: Mus musculus; assay: Protection against TNFalpha-induced C57BL/6J mouse model of systemic inflammatory response syndrome assessed as survival at 20 mg/kg, ig administered via gavage 2 hrs prior to TNFalpha stimulation and measured after 10 to 60 mins relative to control; format: functional; conditions: po, time 2-3 hrs
Method in brief: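 Female C57BL/6 J mice, 6–8 weeks, fasted overnight, n=11 per group. Compound suspended in 0.5% CMC-Na, by oral gavage 2 h before mTNF-α 250 µg/kg i.v.; z-VAD-fmk 200 µg i.p. 15 min before and 75 µg 1 h after TNF. Survival and body temperature monitored.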

[6] = test system: Rattus norvegicus; assay: Neuroprotective activity in middle cerebral artery occlusion-induced Sprague-Dawley rat model of ischemia-reperfusion injury assessed as reversal of pathological change at 100 mg/kg by H and E staining based analysis; format: functional, organism-based
Method in brief: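 Rats underwent 2 h MCA filament occlusion, then 24 h reperfusion, agent at 100 mg/kg. Animals perfused with saline and 4% paraformaldehyde. Brains paraffin-embedded and cut into 5 μm coronal sections. Hippocampus and cortex assessed by HE staining.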

What does the source list for CC1(C)CC[C@]2(C(=O)n3cnc(-c4cccnc4)c3)CC[C@]3(C)[C@H](C(=O)C=C4[C@@]5(C)C=C(C#N)C(=O)C(C)(C)[C@@H]5CC[C@]43C)[C@@H]2C1?
Activity [1]: Active; inhibition [2]: Dose-dependent effect; inhibition [3]: Active; Activity [4]: Active; survival at 20 mg/kg [5]: 100%; Activity [6]: Active
